Measured values from ChEMBL document CHEMBL3526151, “Reversible disulfide formation of the glutamate carboxypeptidase II inhibitor E2072 results in prolonged systemic exposures in vivo” (Drug Metab Dispos, 2012).

Columns and labels:
[1] = Cmax in Sprague-Dawley rat plasma at 10 mg/kg, po administered as single dose by LC-MS/MS analysis; format: ADME, organism-based; parameters: dose 10 mg/kg, route oral
Procedure, shortened: (§1)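 Male Sprague-Dawley rats were dosed orally with 10 mg/kg/day, either once or daily for 5 days; n = 4 per group. Blood was taken by cardiac puncture and liver, kidney, brain and sciatic nerve were collected at 0–8 h post-dose. Tissues were homogenized in PBS containing NEM at equal volume per gram. NEM-derivatized analyte was extracted with methanol and quantified by LC-MS/MS (1–5000 ng/ml). Cmax is the observed value.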

[2] = Phase 2 metabolic stability in dog liver microsomes assessed as compound remaining at 10 uM measured for 1 hr by LC-MS/MS analysis; format: ADME, Canis lupus familiaris; details: read-out: Stability
Procedure, shortened: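 For glucuronidation, compound was preincubated at 37°C in 50 mM Tris-HCl, pH 7.5, with 0.5 mg/ml liver microsomes, 8 mM MgCl2 and 25 µg/ml alamethicin. Reactions were started in duplicate with 2 mM UDPGA (final). Samples were taken up to 1 h, quenched with acetonitrile containing internal standard, and compound disappearance was measured by LC-MS/MS.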

[3] = Cmax in Sprague-Dawley rat liver at 10 mg/kg/day, po administered for 5 days measured per gm of tissue by LC-MS/MS analysis; format: ADME, organism-based; parameters: dose 10 mg/kg/day, route oral; procedure, shortened: as §1
[4] = AUC(0 to infinity) in Sprague-Dawley rat at 1 mg/kg, iv administered as bolus injection measured under fasted conditions by LC-MS/MS analysis; format: ADME, organism-based; parameters: time infinity, dose 1 mg/kg, route intravenous; details: plasma
Procedure, shortened: (§2)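 Male Sprague-Dawley rats (280–330 g), jugular vein cannulated, fasted overnight until 4 h post-dose. Single tail-vein bolus of 0.1, 1, 10 or 30 mg/kg in 50 mM HEPES buffered saline, pH 7.4. Blood drawn 0–24 h into heparin tubes containing NEM. Plasma quantified by LC-MS/MS after NEM derivatization. Noncompartmental analysis: AUClast by linear trapezoidal rule, Cl = dose/AUC0-∞. Mean ± S.D., n = 4–9.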

[5] = Clearance in Sprague-Dawley rat at 0.1 mg/kg, iv administered as bolus injection measured under fasted conditions by LC-MS/MS analysis; format: ADME, organism-based; parameters: dose 0.1 mg/kg, route intravenous; details: in vivo; procedure, shortened: as §2
[6] = Tmax in Sprague-Dawley rat at 30 mg/kg, po administered via gavage measured under fasted conditions by LC-MS/MS analysis; format: ADME, organism-based; parameters: dose 30 mg/kg, route oral; details: in vivo
Procedure, shortened: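 Jugular-cannulated male Sprague-Dawley rats, 280–330 g, fasted overnight to 4 h post-dose. Single dose in 50 mM HEPES-buffered saline pH 7.4, by oral gavage or as tail-vein i.v. bolus. Blood into heparin/NEM tubes at 0–24 h. Plasma measured by LC-MS/MS; noncompartmental analysis; Tmax observed; Vd = dose/(AUCinf·λz).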

[7] = AUC(0 to last) in Sprague-Dawley rat at 1 mg/kg, po administered via gavage measured under fasted conditions by LC-MS/MS analysis; format: ADME, organism-based; parameters: time 0 - last, dose 1 mg/kg, route oral; details: plasma
Procedure, shortened: (§3)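 Fasted male Sprague-Dawley rats (280–330 g) received 0.1, 1, 10 or 30 mg/kg by oral gavage in 50 mM HEPES buffered saline, pH 7.4. Blood drawn at 0.25–24 h into heparin/NEM tubes; plasma analyzed by LC-MS/MS. Cmax taken as observed. AUC by linear trapezoidal rule with extrapolation by λz. Cl/F and Vd/F reported. Mean ± S.D., n = 4–9.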

[8] = Apparent oral clearance in Sprague-Dawley rat at 1 mg/kg, po administered via gavage measured under fasted conditions by LC-MS/MS analysis; format: ADME, organism-based; parameters: dose 1 mg/kg, route oral; details: in vivo; procedure, shortened: as §3
[9] = Half life in Sprague-Dawley rat at 0.1 mg/kg, po administered via gavage measured under fasted conditions by LC-MS/MS analysis; format: ADME, organism-based; parameters: dose 0.1 mg/kg, route oral; details: in vivo

Cmax [1]: 4920 ng/mL
remaining at 1 h, 10 µM [2]: > 90%
Cmax [3]: 457 ng/g
AUC(0-inf) [4]: 13000 ng·h/mL
clearance [5]: 1 mL/min/kg
Tmax [6]: 1.43 h
AUC(0-t) [7]: 2610 ng·h/mL
CL/F [8]: 5.5 mL/min/kg
half-life [9]: 9.33 h
Structure (SMILES): O=C(O)c1cccc(-c2cccc(CCS)c2C(=O)O)c1
